Results from ChEMBL document CHEMBL3525963, “Tissue distribution and elimination of [14C]apixaban in rats” (Drug Metab Dispos, 2011).

Key:
Format in all cases: ADME, organism-based
Parameters in all cases: dose 5 mg/kg, dosed compound name [14C]-apixaban, route oral
Conditions in all cases: in vivo
Adrenal gland [1] = assay: Biodistribution in pregnant Sprague-Dawley rat adrenal gland at 5 mg/kg, po administered as single dose measured after 1 hr
[2] = Drug level in lactating Sprague-Dawley rat milk at 5 mg/kg, po administered as single dose after 6 hrs
Rattus norvegicus [3] = assay: Biodistribution in pregnant Sprague-Dawley rat bone marrow at 5 mg/kg, po administered as single dose measured after 1 hr
Rattus norvegicus [4] = assay: Biodistribution in male Sprague-Dawley rat kidney cortex at 5 mg/kg, po administered as single dose measured after 0.5 hrs
Rattus norvegicus [5] = assay: Biodistribution in female Sprague-Dawley rat pituitary gland at 5 mg/kg, po administered as single dose measured after 1 hr
Summary of the method: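 [14C]apixaban (20 μCi/mL in dosing solution) in 0.5% Tween 80 in Labrafil given by oral gavage to fasted female rats, 206-213 g, at 100 μCi/kg. One rat per time point was euthanized and snap-frozen. Sagittal 40 µm whole-body sections were read by QWBA phosphor imaging against [14C]glucose standards. Results are in µg eq apixaban/g, with LLOQ 0.037 μg eq/g.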

Lung = assay: Biodistribution in male Sprague-Dawley rat lung at 5 mg/kg, po administered as single dose measured after 72 hrs
Summary of the method: (§1)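 Fasted male SD rats (225-252 g) each received one oral gavage dose of [14C]apixaban, 5 mg/kg (100 μCi/kg), in 0.5% Tween 80/Labrafil vehicle. One rat was killed per time point, from 0.5 to 168 h. Frozen carcasses were cut into 40 µm sagittal whole-body sections and read by QWBA phosphor imaging against [14C]glucose calibrants. Results are in µg apixaban eq/g; BLQ <0.037 µg eq/g.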

Blood [6] = assay: Biodistribution in pregnant Sprague-Dawley rat blood at 5 mg/kg, po administered as single dose measured after 8 hrs
Summary of the method: (§2)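 Fasted pregnant SD rats (n=6, 270-319 g) each received one oral gavage dose of [14C]apixaban, 5 mg/kg (100 μCi/kg), in 0.5% Tween 80/Labrafil. One rat was killed at each of 0.5, 1, 4, 8, 24 and 48 h. Carcasses were frozen in hexane/dry ice, cut into 40 µm sagittal sections, exposed to phosphor plates and quantified against [14C]glucose standards as µg eq/g. LLOQ was 0.037 µg eq/g.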

Harderian gland [7] = assay: Biodistribution in male Sprague-Dawley rat harderian gland at 5 mg/kg, po administered as single dose measured after 0.5 hrs
Summary of the method: (§3)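 [¹⁴C]Apixaban given by oral gavage at 5 mg/kg (100 μCi/kg) in 0.5% Tween 80 in Labrafil (1.0 mg/mL dosing solution) to rats fasted overnight through 4 h post-dose. One rat per time point; carcass frozen in hexane/dry ice. Quantitative whole-body autoradiography used 40 µm sagittal sections and a phosphor imaging plate calibrated with [¹⁴C]glucose standards (0.001–6.5 μCi/g). Read-out in µg eq apixaban/g; LLOQ 0.037 μg eq/g.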

Rattus norvegicus [8] = assay: Biodistribution in male Sprague-Dawley rat salivary gland at 5 mg/kg, po administered as single dose measured after 0.5 hrs
Rattus norvegicus [9] = assay: Biodistribution in female Sprague-Dawley rat salivary gland at 5 mg/kg, po administered as single dose measured after 24 hrs
Summary of the method: (§4)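 Quantitative whole-body autoradiography was run after a single 5 mg/kg (100 μCi/kg) oral gavage to fasted female or pregnant SD rats, one rat per time point. Carcasses were frozen in hexane/dry ice, and 40 µm sagittal sections were dried at −20°C for at least 48 h. Sections were exposed to a phosphor plate alongside [14C]glucose standards (0.001–6.5 µCi/g). Results are µg eq/g, with LLOQ 0.037 µg eq/g.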

Muscle tissue [10] = assay: Biodistribution in female Sprague-Dawley rat muscle at 5 mg/kg, po administered as single dose measured after 4 hrs; summary of the method: as §3
Blood [11] = assay: Biodistribution in female Sprague-Dawley rat blood at 5 mg/kg, po administered as single dose measured after 8 hrs; summary of the method: as §3
Harderian gland [12] = assay: Biodistribution in male Sprague-Dawley rat harderian gland at 5 mg/kg, po administered as single dose measured after 4 hrs; summary of the method: as §3
Rattus norvegicus [13] = assay: Biodistribution in fetal liver of pregnant Sprague-Dawley rat at 5 mg/kg, po administered as single dose measured after 48 hrs; summary of the method: as §2
Rattus norvegicus [14] = assay: Biodistribution in pregnant Sprague-Dawley rat salivary gland at 5 mg/kg, po administered as single dose measured after 24 hrs
Summary of the method: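 Pregnant SD rats (270-319 g) were fasted overnight and given one oral gavage of 5 mg/kg (100 μCi/kg) in 0.5% Tween 80 in Labrafil. One rat was euthanized per time point (0.5, 1, 4, 8, 24, 48 h) and the carcass frozen. 40 µm sagittal sections were phosphor-imaged against [14C]glucose standards and results reported as µg eq/g; LLOQ 0.037 µg eq/g.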

Rattus norvegicus [15] = assay: Biodistribution in fetal liver of pregnant Sprague-Dawley rat at 5 mg/kg, po administered as single dose measured after 4 hrs
Summary of the method: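 Pregnant rats, 270-319 g and fasted overnight, received [14C]apixaban by oral gavage at 100 μCi/kg in 0.5% Tween 80/Labrafil. One dam per time point was euthanized and frozen in hexane/dry ice. Fetal tissue radioactivity was measured by QWBA on 40 µm sagittal sections calibrated with [14C]glucose standards. Values are in µg eq/g, with LLOQ 0.037 μg eq/g.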

Harderian gland [16] = assay: Biodistribution in pregnant Sprague-Dawley rat harderian gland at 5 mg/kg, po administered as single dose measured after 1 hr
Muscle tissue [17] = assay: Biodistribution in male Sprague-Dawley rat muscle at 5 mg/kg, po administered as single dose measured after 24 hrs
Summary of the method: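 [14C]apixaban (1.0 mg/mL, 20 μCi/mL) in 0.5% Tween 80 in Labrafil, given by oral gavage at 100 μCi/kg to male rats (225-252 g) fasted overnight through 4 h post-dose. One rat per time point. Carcasses frozen in hexane/dry ice and cut into 40 µm sagittal sections. QWBA read on phosphor plates against [14C]glucose standards, reported as µg eq/g. LLOQ 0.037 µg eq/g.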

Rattus norvegicus [18] = assay: Biodistribution in male Sprague-Dawley rat pituitary gland at 5 mg/kg, po administered as single dose measured after 0.5 hrs
Adrenal gland [19] = assay: Biodistribution in male Sprague-Dawley rat adrenal gland at 5 mg/kg, po administered as single dose measured after 72 hrs; summary of the method: as §1
Harderian gland [20] = assay: Biodistribution in female Sprague-Dawley rat harderian gland at 5 mg/kg, po administered as single dose measured after 0.5 hrs; summary of the method: as §3
Adrenal gland [21] = assay: Biodistribution in male Sprague-Dawley rat adrenal gland at 5 mg/kg, po administered as single dose measured after 4 hrs; summary of the method: as §3
Rattus norvegicus [22] = assay: Biodistribution in fetal blood of pregnant Sprague-Dawley rat at 5 mg/kg, po administered as single dose measured after 48 hrs; summary of the method: as §4
Harderian gland [23] = assay: Biodistribution in female Sprague-Dawley rat harderian gland at 5 mg/kg, po administered as single dose measured after 24 hrs; summary of the method: as §4
Heart = assay: Biodistribution in male Sprague-Dawley rat heart at 5 mg/kg, po administered as single dose measured after 0.5 hrs; summary of the method: as §3
Thymus = assay: Biodistribution in male Sprague-Dawley rat thymus at 5 mg/kg, po administered as single dose measured after 24 hrs; summary of the method: as §1

For `COc1ccc(-n2nc(C(N)=O)c3c2C(=O)N(c2ccc(N4CCCC[14C]4=O)cc2)CC3)cc1`, which Radiolabel recovery (Adrenal gland [1]) is on record?
Its Radiolabel recovery is 1.9 ugequiv/g.

And the Radiolabel recovery [2]?
The Radiolabel recovery was 8.92 µg/mL.

And the Radiolabel recovery (Rattus norvegicus [3])?
The Radiolabel recovery was 0.33 ugequiv/g.

What about the Radiolabel recovery (Rattus norvegicus [4]) of the same compound?
The Radiolabel recovery was 0.81 ugequiv/g.

And the Radiolabel recovery (Rattus norvegicus [5])?
The Radiolabel recovery was 0.42 ugequiv/g.

What about the Radiolabel recovery (Lung) of the same compound?
Its Radiolabel recovery is “Not detected assumed BLQ”.

What about the Radiolabel recovery (Blood [6]) of the same compound?
Its Radiolabel recovery is 0.09 ugequiv/g.

What about the Radiolabel recovery (Harderian gland [7]) of the same compound?
Its Radiolabel recovery is 0.21 ugequiv/g.

And the Radiolabel recovery (Rattus norvegicus [8])?
The Radiolabel recovery was 0.3 ugequiv/g.

What about the Radiolabel recovery (Rattus norvegicus [9]) of the same compound?
The Radiolabel recovery was “Not detected assumed BLQ”.

And the Radiolabel recovery (Muscle tissue [10])?
Its Radiolabel recovery is 0.29 ugequiv/g.

What about the Radiolabel recovery (Blood [11]) of the same compound?
The Radiolabel recovery was 0.17 ugequiv/g.

And the Radiolabel recovery (Harderian gland [12])?
Its Radiolabel recovery is 0.42 ugequiv/g.

What about the Radiolabel recovery (Rattus norvegicus [13]) of the same compound?
Its Radiolabel recovery is “Not sampled as not visualised in autoradiograph”.

What about the Radiolabel recovery (Rattus norvegicus [14]) of the same compound?
The Radiolabel recovery was “Not detected assumed BLQ”.

And the Radiolabel recovery (Rattus norvegicus [15])?
The Radiolabel recovery was 0.32 ugequiv/g.

What about the Radiolabel recovery (Harderian gland [16]) of the same compound?
The Radiolabel recovery was 1.09 ugequiv/g.

What about the Radiolabel recovery (Muscle tissue [17]) of the same compound?
Its Radiolabel recovery is under 0.037 ugequiv/g.

And the Radiolabel recovery (Rattus norvegicus [18])?
The Radiolabel recovery was 0.26 ugequiv/g.

And the Radiolabel recovery (Adrenal gland [19])?
The Radiolabel recovery was “Not sampled as not visualised in autoradiograph”.

What about the Radiolabel recovery (Harderian gland [20]) of the same compound?
The Radiolabel recovery was 0.4 ugequiv/g.

And the Radiolabel recovery (Adrenal gland [21])?
Its Radiolabel recovery is 0.76 ugequiv/g.

What about the Radiolabel recovery (Rattus norvegicus [22]) of the same compound?
The Radiolabel recovery was “Not detected assumed BLQ”.

And the Radiolabel recovery (Harderian gland [23])?
The Radiolabel recovery was “Not detected assumed BLQ”.

What about the Radiolabel recovery (Heart) of the same compound?
Its Radiolabel recovery is 0.33 ugequiv/g.

What about the Radiolabel recovery (Thymus) of the same compound?
The Radiolabel recovery was “Not detected assumed BLQ”.
